Laboratory results taken from ChEMBL document CHEMBL1135746, “Structure-activity relationships of the antimalarial agent artemisinin. 7. Direct modification of (+)-artemisinin and in vivo antimalarial screening of new, potential preclinical antimalarial candidates” (J Med Chem, 2002).
In brackets after ≈: the same amount, converted by molar mass. Several values for one entry are separate records, joined by “and”; a condition that tells them apart may be missing. Equal entries are not always repeated.

What was measured:
Plasmodium berghei [1] = experiment: Antimalarial activity in Plasmodium berghei infected mice (Mus musculus) at 32 mg/kg/day peroral dose; type: functional; conditions: route oral
How it was run: (§1)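 CD-1 mice (16-18 g), quarantined 2 weeks, then infected with P. berghei (Thompson test). Treatment was given on days 3-5 postinfection. Subcutaneous dosing was a single injection; oral dosing was by gavage of a peanut-oil suspension. Groups of 5 mice were used. Survival was scored out of 5 and parasitemia was followed up to 60 days postinfection.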

Plasmodium berghei [2] = experiment: Antimalarial activity in Plasmodium berghei infected mice (Mus musculus) at 32 mg/kg/day subcutaneous dose; type: functional; how it was run: as §1
Plasmodium berghei [3] = experiment: Antimalarial activity in Plasmodium berghei infected mice (Mus musculus) at 8 mg/kg/day peroral dose; type: functional; conditions: route oral; how it was run: as §1
Plasmodium berghei [4] = experiment: Antimalarial activity in Plasmodium berghei infected mice (Mus musculus) at 8 mg/kg/day subcutaneous dose; type: functional; how it was run: as §1
Plasmodium berghei [5] = experiment: Antimalarial activity in Plasmodium berghei infected mice (Mus musculus) after 128 mg/kg/day subcutaneous dose; type: functional; how it was run: as §1
Plasmodium berghei [6] = experiment: Antimalarial activity in Plasmodium berghei infected mice (Mus musculus) at 128 mg/kg/day peroral dose; type: functional; conditions: route oral; how it was run: as §1
Plasmodium berghei [7] = experiment: Effective dose ED50 against Plasmodium berghei N in mice (Mus musculus) malaria model after subcutaneous administration; type: functional
Plasmodium falciparum [8] = experiment: Inhibitory activity against Plasmodium falciparum K1; type: functional, organism-based
Plasmodium falciparum [9] = experiment: Inhibitory activity against Plasmodium falciparum W2; type: functional, organism-based
How it was run: (§2)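 Parasitized human red blood cells were used in short-term microtitre cultures. Compounds were dissolved in DMSO and diluted 400-fold in culture medium with plasma, giving a starting concentration of at least 12 500 ng/mL. Activity was measured as inhibition of parasite uptake of a radiolabelled nucleic acid precursor.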

Plasmodium yoelii [10] = experiment: Effective subcutaneous dose ED50 in SSV against Plasmodium yoelii sspNS; type: functional; conditions: sc
Plasmodium berghei [11] = experiment: (§3) Effective dose ED90 against Plasmodium berghei N in mice (Mus musculus) malaria model after subcutaneous administration; type: functional; conditions: Plasmodium berghei, sc; read-out: ED90
Plasmodium yoelii [12] = experiment: Effective dose after oral administration against Plasmodium yoelii sspNS for 50%inhibition in presence of DMSO; type: functional
Plasmodium berghei [13] = experiment: (§4) Effective dose ED90 against Plasmodium berghei N in mice (Mus musculus) malaria model after peroral administration; type: functional; conditions: po
Plasmodium yoelii [14] = experiment: Effective subcutaneous dose ED90 in SSV against Plasmodium yoelii sspNS; type: functional; conditions: sc
Plasmodium falciparum [15] = experiment: Inhibitory activity against Plasmodium falciparum D6; type: functional, organism-based; how it was run: as §2
Plasmodium yoelii [16] = experiment: Effective dose after oral administration against Plasmodium yoelii sspNS for 90%inhibition in presence of DMSO; type: functional
Plasmodium yoelii [17] = experiment: Effective oral dose ED90 in DMSO against Plasmodium yoelii sspNS; type: functional
Plasmodium berghei [18] = experiment: Effective dose ED50 against Plasmodium berghei N in mice (Mus musculus) malaria model after peroral administration; type: functional
Plasmodium yoelii [19] = experiment: Effective oral dose ED50 in DMSO against Plasmodium yoelii sspNS; type: functional
Plasmodium yoelii [20] = experiment: Effective oral dose ED90 in SSV against Plasmodium yoelii sspNS; type: functional
Plasmodium yoelii [21] = experiment: Effective dose ED50 against Plasmodium yoelii sspNS in presence of SSV; type: functional
Plasmodium berghei [22] = experiment: Effective dose ED90 against Plasmodium berghei N in mice (Mus musculus) malaria model after subcutaneous dose; conditions: sc
Plasmodium yoelii [23] = experiment: Effective subcutaneous dose ED90 against Plasmodium yoelii sspNS; type: functional; conditions: Plasmodium yoelii, sc; read-out: ED90
Plasmodium yoelii [24] = experiment: Effective subcutaneous dose ED50 against Plasmodium yoelii sspNS; type: functional; conditions: sc
Plasmodium berghei [25] = experiment: as §3; type: functional; conditions: sc
How it was run: (§5)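 Peters' 4-day test: two batches of five male random-bred Swiss albino mice (18-22 g) were inoculated i.v. with 2 × 10⁶ P. berghei N-parasitized RBC. Drug was given once daily for four consecutive days. Compounds were dissolved in DMSO, then diluted in water for subcutaneous or oral dosing. Parasitemia was read the day after the last treatment.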

Plasmodium berghei [26] = experiment: Effective dose ED90 against Plasmodium berghei N in mice (Mus musculus) malaria model after oral administration; type: functional; how it was run: as §5
Plasmodium berghei [27] = experiment: Effective dose […] against Plasmodium berghei N in a mice (Mus musculus) malaria model after oral dose; type: functional
Plasmodium falciparum [28] = experiment: Inhibitory activity against Plasmodium falciparum NF54; type: functional, organism-based
Plasmodium berghei [29] = experiment: as §4; type: functional; conditions: po; how it was run: as §5; remark: listed apart in the source
Plasmodium berghei [30] = experiment: Effective dose against Plasmodium berghei N in mice (Mus musculus) malaria model after subcutaneous administration; type: functional; conditions: sc; how it was run: as §5
Plasmodium berghei [31] = experiment: Effective dose Plasmodium berghei N in mice (Mus musculus) malaria model after subcutaneous administration; type: functional; conditions: sc; how it was run: as §5
Plasmodium berghei [32] = experiment: Effective dose ED50 against Plasmodium berghei N and Plasmodium species infected mice (Mus musculus) after peroral dose; type: functional; conditions: po; how it was run: as §5
[33] = Plasmodium berghei, sc, read-out: ED50
[34] = Plasmodium berghei, po, read-out: ED50

SMILES	Activity (Plasmodium berghei [1])	Activity (Plasmodium berghei [2])	Activity (Plasmodium berghei [3])	Activity (Plasmodium berghei [4])	Activity (Plasmodium berghei [5])	Activity (Plasmodium berghei [6])	ED50 (Plasmodium berghei [7]; [33]) [mg/kg]	IC50 (Plasmodium falciparum [9]) [ng/mL]	ED90 (Plasmodium berghei [11]) [mg/kg]	ED90 (Plasmodium berghei [13]) [mg/kg]	IC50 (Plasmodium falciparum [15]) [ng/mL]	ED50 (Plasmodium berghei [18]; [34]) [mg/kg]	other results
C[C@@H]1CC[C@H]2[C@@H](CCCc3ccc(Cl)c(Cl)c3)CO[C@@H]3OC4(C)CC[C@@H]1[C@]32OO4 (single isomer, unassigned)	5	5	0	0	5	5							
C[C@@H]1CC[C@H]2[C@@H](CCCc3ccc(F)cc3)CO[C@@H]3OC4(C)CC[C@@H]1[C@]32OO4 (single isomer, unassigned)	5	5	1	0	5	5							
C[C@@H]1CC[C@H]2[C@@H](CCCc3cc(F)cc(F)c3)CO[C@@H]3OC4(C)CC[C@@H]1[C@]32OO4 (single isomer, unassigned)							1.3	6.5 (≈ 0.0159 µM)	2	5.7	0.82 (≈ 0.00201 µM)		IC50 (Plasmodium falciparum [8]): 3.2 ng/mL (≈ 0.00783 µM); ED50 (Plasmodium yoelii [10]): 2.2 mg/kg; ED50 (Plasmodium yoelii [12]): 2.3 mg/kg; ED90 (Plasmodium yoelii [14]): 6.5 mg/kg; ED90 (Plasmodium yoelii [16]): 7.5 mg/kg
C[C@@H]1CC[C@H]2[C@@H](CCCc3cc(C(F)(F)F)cc(C(F)(F)F)c3)CO[C@@H]3OC4(C)CC[C@@H]1[C@]32OO4 (single isomer, unassigned)							0.9	7.11 (≈ 0.014 µM)	1.7	5	0.78 (≈ 0.00153 µM)	2.6	ED90 (Plasmodium yoelii [17]): 3.6 mg/kg; IC50 (Plasmodium falciparum [8]): 4.06 ng/mL (≈ 0.00798 µM); ED50 (Plasmodium yoelii [19]): 1.5 mg/kg; ED90 (Plasmodium yoelii [20]): 12 mg/kg; ED50 (Plasmodium yoelii [21]): 4.2 mg/kg
C[C@@H]1CC[C@H]2[C@@H](C)C(=O)O[C@@H]3O[C@@]4(C)CC[C@@H]1[C@]32OO4 [ARTEMISININ]	0	3	0	0	5	0							
CCN(CC)CCCC(C)Nc1ccnc2cc(Cl)ccc12 (stereo not given) [CHLOROQUINE]							1.5		3				ED90 (Plasmodium berghei [22]): 1.8 mg/kg; ED90 (Plasmodium yoelii [23]): 28 mg/kg; ED50 (Plasmodium yoelii [24]): 1.6 mg/kg; ED90 (Plasmodium berghei [25]): 3.4 mg/kg
OC(c1cc(C(F)(F)F)nc2c(C(F)(F)F)cccc12)C1CCCCN1 (stereo not given) [MEFLOQUINE]							1.1		2.3				ED90 (Plasmodium yoelii [23]): 6 mg/kg; ED90 (Plasmodium berghei [26]): 5.1 mg/kg; ED50 (Plasmodium yoelii [24]): 2.3 mg/kg; ED50 (Plasmodium berghei [27]): 3.3 mg/kg
C=C[C@H]1CN2CC[C@H]1C[C@H]2[C@H](O)c1ccnc2ccc(OC)cc12 [QUININE]							83	150 (≈ 0.462 µM)	1050	118	160 (≈ 0.492 µM)	71	IC50 (Plasmodium falciparum [28]): 9.08 ng/mL (≈ 0.028 µM)
C[C@H]1[C@H](OC(=O)CCC(=O)[O-])O[C@@H]2O[C@@]3(C)CC[C@H]4[C@H](C)CC[C@@H]1[C@@]24OO3.[Na+] [SODIUM ARESUNATE]												2.4	ED50 (Plasmodium berghei [18]): 1.6 mg/kg; ED50 (Plasmodium berghei [7]): 0.8 mg/kg and 1.8 mg/kg; ED90 (Plasmodium berghei [29]): > 10 mg/kg; ED90 (Plasmodium berghei [30]): > 10 mg/kg; ED50 (Plasmodium berghei [31]): > 10 mg/kg; ED90 (Plasmodium berghei [32]): > 10 mg/kg
